A selection: hits, their analogues and other compounds. The true share with any hit is near 4%.
CHOP UPR activ = activators of apoptotic CHOP UPR arm, primary screen, cell-based, CHO-CHOP luciferase reporter, luminescence, uHTS | UPR activation; percent of tunicamycin response over DMSO baseline | activation, % at 10 µM | 330,000 tested, 0.34% active | AID 449763, 2010;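 active = at 10 µM dose, activation of 40% or more, normalized to positive control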
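measured by = luciferase luminescence | assay system = CHO-CHOP cells, stable luciferase reporter of PERK-eIF2a-CHOP signalling | amount = 500 reporter cells seeded per well | timing = 6 h compound exposure at 37 °C after overnight seeding | controls = positive tunicamycin 10 µg/mL, negative DMSO alone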
UPR XBP1 act = activators of adaptive XBP1 UPR arm, primary screen, cell-based, CHO-XBP1 luciferase reporter, luminescence, uHTS; 330,000 tested, 0.33% active; IRE1-XBP1 UPR activation; percent of tunicamycin response, DMSO as zero; activation, % at 20 µM;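 active = versus positive control, 20 µM dose yields 30% or more activation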
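Material: CHO-XBP1 cells stably carrying IRE1-XBP1-driven luciferase reporter | Medium: F12 with 10% serum | Compound dosing: 20 µM single concentration, DMSO 1% | Incubation: Overnight seeding at 37 °C, 6 h compound treatment at 37 °C | Detection: Steady-Glo luminescence read | Read-out basis: % activation of reporter signal versus tunicamycin and DMSO controls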
Mdm2-MdmX inh = inhibitors of human Mdm2-MdmX association, primary screen, cell-based, luminescence, split luciferase, SaOS-2, uHTS. AID 485346, 2010. 330,000 tested, 3% active. inhibition, % at 8 µM. SaOS-2 split-luciferase Mdm2/MdmX complementation;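 active = inhibition of at least 50% at 8 µM in the primary screen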
ABHD5 PLIN5 PPI = ABHD5-PLIN5 interaction inhibitors, primary screen, cell lysate, split luciferase complementation, luminescence; inhibition, % at 4 µM; Perilipin-5 (Homo sapiens) + 1-acylglycerol-3-phosphate O-acyltransferase ABHD5 (Homo …; Split G. princeps luciferase complementation, 4 h; AID 602281, 2012; 360,000 tested, 0.78% active;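 active = inhibition above the mean inhibition across every tested compound plus 3 SD, cut at about 22% in these data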
Target sequence (Q00G26 whole entry, looked up): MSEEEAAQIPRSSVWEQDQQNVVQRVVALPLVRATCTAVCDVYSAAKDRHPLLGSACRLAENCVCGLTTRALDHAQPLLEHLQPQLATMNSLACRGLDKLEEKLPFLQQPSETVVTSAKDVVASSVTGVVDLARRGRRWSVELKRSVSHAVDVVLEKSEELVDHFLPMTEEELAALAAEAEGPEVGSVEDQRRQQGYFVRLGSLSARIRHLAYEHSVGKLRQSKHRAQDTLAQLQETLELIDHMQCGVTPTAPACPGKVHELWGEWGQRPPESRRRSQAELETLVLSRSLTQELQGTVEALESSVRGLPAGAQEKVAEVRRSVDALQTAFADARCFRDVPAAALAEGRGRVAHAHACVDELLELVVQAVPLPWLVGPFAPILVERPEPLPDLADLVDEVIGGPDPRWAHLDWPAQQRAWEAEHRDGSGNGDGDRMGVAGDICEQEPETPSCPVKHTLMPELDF
Target sequence (Q8WTS1 whole entry, looked up): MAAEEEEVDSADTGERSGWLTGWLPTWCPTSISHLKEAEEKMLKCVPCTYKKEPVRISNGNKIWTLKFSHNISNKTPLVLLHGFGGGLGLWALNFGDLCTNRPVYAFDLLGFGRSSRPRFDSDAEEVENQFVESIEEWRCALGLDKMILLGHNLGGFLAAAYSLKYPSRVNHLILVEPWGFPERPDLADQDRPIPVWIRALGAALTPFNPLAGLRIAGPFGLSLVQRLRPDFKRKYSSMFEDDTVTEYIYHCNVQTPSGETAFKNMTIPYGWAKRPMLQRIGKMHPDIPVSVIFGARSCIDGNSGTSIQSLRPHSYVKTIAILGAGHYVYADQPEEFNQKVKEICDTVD
Granule exo inh = LAMP-1 surface exposure blockers, TALL-104 cells – cell-based, flow cytometry, MLPCN library, primary screen. TALL-104 LAMP-1 surface exposure; cells stimulated with thapsigargin and PMA. 360,000 tested, 0.66% active. inhibition, % at 10 µM;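 active = inhibition above about 55%, limit read from the data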
Mdm2 MdmX conf = Mdm2-MdmX complex disruptors, retested hits, confirmation, luminescence, single concentration. 10,000 tested, 55% active. inhibition, % at 8 µM. Mdm2-MdmX binding, luminescent assay. shares compounds with Mdm2-MdmX inh; in the data active = inhibition above about 40%
FLuc counter = full-length luciferase signal inhibition, confirmation, counter-screen for Mdm2/MdmX interaction inhibitor project, cell-based, single concentration, SaOS-2 | shares compounds with Mdm2-MdmX inh | SaOS-2 full-length luciferase counterscreen, luminescence | inhibition, % at 8 µM | 6,200 tested, 77% active;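 active = mean inhibition at 8 µM reaching about 37%, which flags the compound as non-specific, limit read from the data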;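 also: p53-null SaOS-2 cells with luciferase driven by a doxycycline-inducible promoter; compound on cells about two nights before reading with doxycycline added after day one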
Each line names hits and unclear results; the compound was inactive in the other large screens (follow-up assays come after a bar, where shown); ! = not active in a repeat.

N=c1sc2ccccc2n1-c1ccccc1	Mdm2-MdmX inh 78.6 | Mdm2 MdmX conf 62.2 | FLuc counter 56.7
COc1cc(/C=C2\C(=N)N3N=C(S(C)(=O)=O)SC3=NC2=O)ccc1OS(=O)(=O)c1ccc(C)cc1	none
CCN(CC)C1Oc2cc3c(cc2C(c2cc(OC)c(O)c(OC)c2)C1C)OCO3 (configuration not stated)	none (no result: CHOP UPR activ, UPR XBP1 act, Mdm2-MdmX inh)
Cc1cc(NC(=O)CSc2ccc(-c3ccc(Br)cc3)nn2)no1	none
O=C1/C(=C/c2ccc(O)c([N+](=O)[O-])c2)SC(=S)N1Cc1ccccc1	Mdm2-MdmX inh 62, Granule exo inh inconclusive | Mdm2 MdmX conf 45 | FLuc counter 71
CCOC(=O)Nc1nc(-c2ccccc2)c(C(=O)c2ccc(Cl)cc2)s1	Mdm2-MdmX inh 66 | Mdm2 MdmX conf 60 | FLuc counter 106
Cn1c(CNc2ccccn2)c(C#N)c2ccccc21	none
Cn1c(=O)n(C)c2cc(NS(=O)(=O)c3ccccc3)ccc21	Mdm2-MdmX inh 51 | Mdm2 MdmX conf inactive
COc1ccc(C2=Nc3ccccc3NC(=O)C2N(CCc2cc(OC)cc(OC)c2)C(C)=O)cc1 (configuration not stated)	none (no result: CHOP UPR activ, UPR XBP1 act, Mdm2-MdmX inh)
O=C(O)c1cccc(OCc2ccccc2Cl)c1	none
O=C1c2ccccc2C(=O)N1CC#CCN1CCN(C(c2ccccc2)c2ccccc2)CC1	none
COc1cccc(CNC(=O)c2cc(C3CC3)nc3c2cnn3C(C)C)c1	none
CC(=O)O[C@@]12CO[C@@H]1C[C@H](O)[C@@]1(C)C(=O)[C@H](O)C3=C(C)[C@@H](OC(=O)[C@H](O)[C@@H](NC(=O)OC(C)(C)C)c4ccccc4)C[C@](O)([C@@H](OC(=O)c4ccccc4)[C@H]21)C3(C)C	Mdm2-MdmX inh 55.8 (no result: ABHD5 PLIN5 PPI, Granule exo inh) | Mdm2 MdmX conf 62.0 | FLuc counter 52.6
COc1ccccc1CN(Cc1nc2ccccc2c(=O)[nH]1)S(=O)(=O)c1ccc2ccccc2c1	Mdm2-MdmX inh 72 | Mdm2 MdmX conf inactive
O=C(/C=C/NNC(=O)c1ccccc1O)c1ccccc1	Mdm2-MdmX inh 57 | Mdm2 MdmX conf inactive
N/C(Cc1ccccc1)=N\OC(=O)c1cccc2ccccc12	Mdm2-MdmX inh 98.2 | Mdm2 MdmX conf 67.2 | FLuc counter 56.7
CCCc1nc2c3ccccc3ccn2c1Cc1ccc(C)cc1	none (no result: CHOP UPR activ, UPR XBP1 act, Mdm2-MdmX inh)
COc1ccc(-c2oc3cccnc3c2C#CC2(O)CCCCC2)cc1	Mdm2-MdmX inh 52 | Mdm2 MdmX conf inactive
COc1ccc(OC)c(NC(=O)c2cc(S(=O)(=O)NCc3ccco3)ccc2F)c1	none
COc1cc(NC(=O)c2cc3c(C)nc4ccccc4c3o2)cc(OC)c1OC	Mdm2-MdmX inh 59 | Mdm2 MdmX conf inactive
CC(=O)Nc1nc2ccccc2n1Cc1ccccc1Cl	Mdm2-MdmX inh 67 | Mdm2 MdmX conf 60 | FLuc counter 67
O=[N+]([O-])c1cc(Cl)c(O)c2ncccc12	Mdm2-MdmX inh 50.9 | Mdm2 MdmX conf 53.6 | FLuc counter 55.6
O=C(N/N=C/c1cc(Cl)cc([N+](=O)[O-])c1O)c1cc(-c2ccccn2)nc2ccccc12	Mdm2-MdmX inh 59 | Mdm2 MdmX conf inactive
O=C(N/N=C/c1cccc([N+](=O)[O-])c1)c1cccc2cc[nH]c12	none
CCOC(=O)c1c(NC(=O)CSc2nnnn2-c2ccccc2)sc2c1CC(C)(C)NC2(C)C	Mdm2-MdmX inh 55 | Mdm2 MdmX conf inactive
N#C/C(=C/c1cn(-c2ccccc2)nc1-c1cccc(OCc2ccc(F)cc2)c1)C(=O)NCCCn1ccnc1	Mdm2-MdmX inh 52 | Mdm2 MdmX conf inactive
O=C(CN1CCc2ccccc2C1)Nc1ccccc1N1CCCCCC1	none
CC(=O)C(C(c1ccccc1)c1c[nH]c2ccccc12)[N+](=O)[O-] (configuration not stated)	Mdm2-MdmX inh 53 | Mdm2 MdmX conf 61 | FLuc counter 57
Cn1c(COc2ccccc2)nnc1SCC(=O)Nc1nnc(C2CC2)s1	none (no result: CHOP UPR activ, UPR XBP1 act, Mdm2-MdmX inh)
COc1ccc(C(NC(C)=O)c2cc(Cl)c3cccnc3c2O)cc1 (configuration not stated)	Mdm2-MdmX inh 75.6 | Mdm2 MdmX conf 71.2 | FLuc counter inactive
OCC1(CCOc2ccccc2)CCN(Cc2ccccc2OC(F)F)CC1	none
CCN(CC)c1ccc(N=Cc2ccc([N+](=O)[O-])o2)cc1	none
COc1cc(-c2nc(C(=O)NCC3CCCO3)cc3c2[nH]c2ccccc23)cc(OC)c1OC (configuration not stated)	Mdm2-MdmX inh 85.8 | Mdm2 MdmX conf 54.5 | FLuc counter 56.1
Oc1[nH]c2ccc(Br)cc2c1N=NC(=S)Nc1ccc(F)cc1	Mdm2-MdmX inh 71.2 | Mdm2 MdmX conf 69.7 | FLuc counter 42.7
CC(C)c1ccc(O)c(NC(=O)c2ncn[nH]2)c1	none
N/C(=N\OC(=O)c1cccc2ccccc12)c1ccncc1	Mdm2-MdmX inh 51.1 | Mdm2 MdmX conf inactive
O=C(CN1CCCCC1)Nc1ccccc1NC(=O)CN1CCCCC1	none
CC(=O)c1sc(NC(=O)c2cc3c(C)nn(-c4ccccc4)c3s2)nc1C	none
Cc1[nH]c2ccccc2c1/C=N/Nc1nc(Nc2ccccc2)nc(N2CCOCC2)n1	Mdm2-MdmX inh 58 | Mdm2 MdmX conf inactive
COc1ccc2c(c1)c1nc3ccccc3nc1n2CC(=O)OC(C)C	Mdm2-MdmX inh 58 | Mdm2 MdmX conf inactive
CC(C)n1c(=N)c(C(=O)NCCc2ccccc2)cc2c(=O)n3ccccc3nc21	none
Cc1ccccc1CSc1nc2[nH]ncc2c(=O)[nH]1	none
CC(C)c1ccc2c(c1)C1(NN=C(c3ccccc3)S1)C(=O)N2 (configuration not stated)	Mdm2-MdmX inh 59 | Mdm2 MdmX conf 69 | FLuc counter 69
COc1ccccc1/C=C/C1(C(=O)NC2CCCC2)CC(=O)N1c1ccc(F)cc1 (configuration not stated)	Mdm2-MdmX inh 70 | Mdm2 MdmX conf 89 | FLuc counter 49
